Results of several laboratories.
Compare with care: the assays were run in different laboratories.
Dipeptidyl peptidase 8: Dipeptidyl peptidase 8 (Homo sapiens, UniProt Q6V1X1)
Nos1: Nitric oxide synthase 1 (Nos1, Rattus norvegicus, UniProt P29476)
HDAC8: Histone deacetylase 8 (HDAC8, Homo sapiens, UniProt Q9BY41)
PRKCA: Protein kinase C alpha type (PRKCA, Homo sapiens, UniProt P17252)

Compound | target | observed | mode | method | tested at | inhibition
O=C(Nc1cccnn1)N1CCN([C@@H]2CCOc3cc(C(F)(F)F)ccc32)CC1 | Somatostatin receptor type 4 (SSTR4, Homo sapiens, UniProt P31391) | ligand displacement |  |  | 20 µM | 29%
CN(C)C(=O)COC(=O)Cc1ccc(OC(=O)c2ccc(NC(=N)N)cc2)cc1 | Dipeptidyl peptidase 8 | enzyme activity | inhibitor |  | 10 µM | 8%
c1ccc(C(NCCNC(c2ccccc2)c2ccccc2)c2ccccc2)cc1 | Nos1 | enzyme activity | inhibitor |  | 10 µM | 6%
CCN(CC)CCCC[C@H](NC(=O)[C@H](CC(C)C)NC(=O)[C@H](C)NC(=O)[C@H](Cc1ccccc1)NC(=O)c1ccc(C(C)(C)C)cc1)C(=O)N[C@@H](CO)C(=O)OC | Mu-type opioid receptor (OPRM1, Homo sapiens, UniProt P35372) | ligand displacement |  | radioligand | 10 µM | 51%
COc1c2ccoc2cc2oc(=O)ccc12 | HDAC8 | enzyme activity | inhibitor |  | 10 µM | 34.4%
O=C(CNC(=O)c1coc(-c2ccccc2O)n1)Nc1ccccc1 | Histone deacetylase 1 (HDAC1, Homo sapiens, UniProt Q13547) | enzyme activity | inhibitor |  | 20 µM | 26%
N#Cc1ccc(NCCNCC(=O)N2N=CCC2C#N)nc1 (centres unmarked) | Dipeptidyl peptidase 8 | enzyme activity | inhibitor |  | 100 µM | 81%
Cn1cc(-c2cccc(N3CCc4c(sc5c4CC(C)(C)C5)C3=O)c2CO)cc(Nc2ccncn2)c1=O | Testis-specific serine/threonine-protein kinase 2 (TSSK2, Homo sapiens, UniProt Q96PF2) | enzyme activity | inhibitor |  | 1 µM | 2%
CCOC(=O)c1ccc(OC(=O)CCCCCNC(=N)N)cc1 | Dipeptidyl peptidase 8 | enzyme activity | inhibitor |  | 10 µM | 13%
Cn1cc(-c2cc(F)cc(N3CCn4c(cc5c4CCCC5)C3=O)c2CO)cc(Nc2ccc(N3CCN(C4COC4)CC3)cn2)c1=O | PRKCA | enzyme activity | inhibitor |  | 0.1 µM | -11%
C[C@H](C(=O)N[C@H]1COc2ccccc2[C@@H]1S(C)(=O)=O)c1ccc(F)cc1 | Nos1 | enzyme activity | inhibitor |  | 10 µM | 6%
COc1cc(Nc2ncc(F)c(Nc3ccc4c(n3)NC(=O)C(C)(C)O4)n2)cc(OC)c1OC | Ephrin type-A receptor 6 (EPHA6, Homo sapiens, UniProt Q9UF33) | binding |  | competition with immobilised ligand | 10 µM | 82%
N=C(N)c1ccc2cc(OC(=O)c3ccc(N=C(N)N)cc3)ccc2c1 | Ubiquitin carboxyl-terminal hydrolase 8 (USP8, Homo sapiens, UniProt P40818) | enzyme activity | inhibitor |  | 10 µM | 5%
C#Cc1n[nH]c2c(-c3cn([C@@H](C)c4ccccc4)c(=O)[nH]c3=O)cc(F)cc12 | PRKCA | enzyme activity | inhibitor |  | 0.1 µM | 9.6%
O=c1ccc2cc3ccoc3cc2o1 | HDAC8 | enzyme activity | inhibitor |  | 10 µM | 30.7%
C#Cc1n[nH]c2c(-c3cn(C(C)c4ccccn4)c(=O)[nH]c3=O)cc(F)cc12 (centres unmarked) | Tyrosine-protein kinase Yes (YES1, Homo sapiens, UniProt P07947) | enzyme activity | inhibitor |  | 1 µM | -0.2%
COCc1c(-c2cc3cc(C)cc(OC)c3s2)c2c(N)ncnn2c1CN1CCNC(=O)C1 | Nos1 | enzyme activity | inhibitor |  | 10 µM | -8%
